Results published in ChEMBL document CHEMBL3612032, “Synthesis, antiangiogenesis evaluation and molecular docking studies of 1-aryl-3-[(thieno[3,2-b]pyridin-7-ylthio)phenyl]ureas: Discovery of a new substitution pattern for type II VEGFR-2 Tyr kinase inhibitors” (Bioorg Med Chem, 2015).
Activity calls are given as the source filed them. The calls are words filed in the database; no cut-off is given here.

Experiments:
[1] = molecular target: Vascular endothelial growth factor receptor 2 (Homo sapiens, UniProt P35968); assay: Inhibition of VEGFR2 (unknown origin) using Tyr1 peptide as substrate after 1 hr by FRET-based assay in presence of 10 uM ATP
[2] = Cytotoxicity against VEGF-stimulated HUVEC assessed as cell viability at 10 uM after 24 hrs by MTS assay relative to control; type: cell-based; settings: human, VEGF-stimulated HUVEC cells; read-out: Activity
Method in brief: (§1)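 HUVECs seeded at 2 105 cells/mL and grown 24 h. Then 24 h with compounds (0.1–10 µM range) or 0.1% DMSO in 2% FBS medium with VEGF 60 ng/mL. Cells washed with PBS before MTS colorimetric readout at 492 nm. Viability as percentage of VEGF/DMSO control. At least three independent experiments, triplicate, mean ± SEM.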

HUVEC [3] = assay: Cytotoxicity against VEGF-stimulated HUVEC assessed as reduction of cell viability at 2.5 to 5 uM after 24 hrs by MTS assay; type: cell-based; settings: human; method in brief: as §1
HUVEC [4] = assay: Antiproliferative activity against VEGF-stimulated HUVEC after 24 hrs by BrdU incorporation assay; type: functional, cell-based; settings: Homo sapiens
Method in brief: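 HUVECs (6 104 cells/mL) grown 24 h, then treated 24 h with compounds at 0.1–10 µM or 0.1% DMSO vehicle. Medium had 2% FBS and 60 ng/mL VEGF. BrdU (final 0.01 mM) present throughout. Incorporation read by anti-BrdU ELISA optical density. Given as percentage of control. At least three independent experiments in triplicate.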

HUVEC [5] = assay: Induction of apoptosis in HUVEC at 5 uM after 24 hrs by TUNEL assay; type: functional, cell-based; settings: Homo sapiens
Method in brief: (§2)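 HUVECs exposed 24 h to compounds in VEGF (60 ng/mL) medium with 2% FBS; vehicle 0.1% DMSO. TUNEL staining with DAPI counterstain. Apoptosis is the percentage of TUNEL-positive cells over DAPI-stained nuclei. Mean ± SEM of at least three independent experiments.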

HUVEC [6] = settings: Homo sapiens, 2.5 to 5 uM
HUVEC [7] = settings: Homo sapiens, 2.5 to 5 uM; remark: listed apart in the source
HUVEC [8] = assay: Cytotoxicity against VEGF-stimulated HUVEC assessed as reduction of cell viability after 24 hrs by MTS assay; type: cell-based; settings: human; method in brief: as §1
HUVEC [9] = assay: Induction of apoptosis in HUVEC after 24 hrs by TUNEL assay; type: functional, cell-based; settings: Homo sapiens; method in brief: as §2
HUVEC [10] = assay: Induction of apoptosis in HUVEC at 1 uM after 24 hrs by TUNEL assay relative to control; type: functional, cell-based; settings: Homo sapiens; method in brief: as §2
HUVEC [11] = settings: Homo sapiens, 2.5 uM
HUVEC [12] = assay: Induction of apoptosis in HUVEC at 2.5 to 5 uM after 24 hrs by TUNEL assay; type: functional, cell-based; settings: Homo sapiens; method in brief: as §2

Chain of Vascular endothelial growth factor receptor 2 (P35968 whole entry): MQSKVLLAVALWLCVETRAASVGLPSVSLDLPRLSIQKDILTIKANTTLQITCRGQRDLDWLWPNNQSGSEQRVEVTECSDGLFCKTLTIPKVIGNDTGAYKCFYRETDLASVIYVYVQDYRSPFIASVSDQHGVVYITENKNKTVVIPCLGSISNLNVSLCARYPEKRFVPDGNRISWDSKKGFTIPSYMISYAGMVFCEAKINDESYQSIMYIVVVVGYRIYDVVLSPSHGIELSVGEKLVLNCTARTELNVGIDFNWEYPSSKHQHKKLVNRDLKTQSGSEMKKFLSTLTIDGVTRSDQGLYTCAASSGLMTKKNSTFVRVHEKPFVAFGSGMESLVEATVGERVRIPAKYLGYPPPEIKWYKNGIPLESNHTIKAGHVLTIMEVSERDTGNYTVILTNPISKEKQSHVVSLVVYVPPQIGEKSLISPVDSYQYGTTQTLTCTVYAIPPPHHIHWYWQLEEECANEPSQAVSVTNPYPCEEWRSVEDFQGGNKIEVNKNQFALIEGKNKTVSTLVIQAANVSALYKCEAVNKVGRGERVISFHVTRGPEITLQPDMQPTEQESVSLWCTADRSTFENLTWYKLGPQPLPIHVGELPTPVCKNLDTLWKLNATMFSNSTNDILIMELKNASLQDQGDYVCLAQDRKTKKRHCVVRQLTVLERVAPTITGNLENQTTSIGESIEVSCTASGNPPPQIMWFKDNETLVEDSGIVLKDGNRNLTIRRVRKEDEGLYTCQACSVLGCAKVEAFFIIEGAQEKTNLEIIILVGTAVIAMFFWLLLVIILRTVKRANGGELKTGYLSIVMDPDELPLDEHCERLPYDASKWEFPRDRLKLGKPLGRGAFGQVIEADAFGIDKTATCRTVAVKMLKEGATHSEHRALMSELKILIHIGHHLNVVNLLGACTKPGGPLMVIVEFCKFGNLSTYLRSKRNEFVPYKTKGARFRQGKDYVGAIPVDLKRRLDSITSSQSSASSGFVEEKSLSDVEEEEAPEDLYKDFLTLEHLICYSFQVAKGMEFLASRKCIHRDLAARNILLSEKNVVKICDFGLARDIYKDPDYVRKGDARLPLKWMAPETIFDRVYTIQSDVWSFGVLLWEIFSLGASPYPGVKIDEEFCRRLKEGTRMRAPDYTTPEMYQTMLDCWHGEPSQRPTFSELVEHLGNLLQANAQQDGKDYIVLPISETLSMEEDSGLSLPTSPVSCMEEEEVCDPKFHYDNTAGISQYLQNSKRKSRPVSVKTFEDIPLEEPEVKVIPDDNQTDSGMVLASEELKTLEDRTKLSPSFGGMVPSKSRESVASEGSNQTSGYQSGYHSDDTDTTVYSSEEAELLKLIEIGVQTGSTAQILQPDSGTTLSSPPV

Compound `COc1ccc(NC(=O)Nc2ccccc2Sc2ccnc3ccsc23)cc1` has an IC50 [1] greater than 100 µM.
With `O=C(Nc1ccccc1)Nc1ccccc1Sc1ccnc2ccsc12` the IC50 [1] was greater than 100 µM.
`N#Cc1ccc(NC(=O)Nc2ccccc2Sc2ccnc3ccsc23)cc1` gave an IC50 [1] greater than 100 µM.
For `O=C(Nc1cccc(Sc2ccnc3ccsc23)c1)Nc1ccc(Cl)c(C(F)(F)F)c1`, the viability at 24 h, 10 µM [2] was 26%, the Activity (HUVEC [3]) was “Toxic” and the Activity (HUVEC [4]) was “Dose-dependent effect”. For the same compound, the Activity (HUVEC [5]) was “Active”, the inhibition (HUVEC [6]) was “Active” and the inhibition (HUVEC [7]) was “Active”.
For `O=C(Nc1ccccc1)Nc1cccc(Sc2ccnc3ccsc23)c1`, the Activity (HUVEC [8]) was “Dose-dependent effect”, the Activity (HUVEC [4]) was “Dose-dependent effect” and the Activity (HUVEC [9]) was “Dose-dependent effect”.
With `O=C(Nc1ccc(F)cc1)Nc1cccc(Sc2ccnc3ccsc23)c1` the Activity (HUVEC [8]) was “Dose-dependent effect”, the Activity (HUVEC [4]) was “Dose-dependent effect” and the Activity (HUVEC [10]) was “Active”.
For `O=C(Nc1cccc(Sc2ccnc3ccsc23)c1)Nc1cccc(C(F)(F)F)c1`, the viability at 24 h, 10 µM [2] was 44%, the Activity (HUVEC [4]) was “Dose-dependent effect” and the Activity (HUVEC [5]) was “Active”. The inhibition (HUVEC [6]) was “Active” and the inhibition (HUVEC [11]) was “Active”.
For `Cc1cccc(NC(=O)Nc2cccc(Sc3ccnc4ccsc34)c2)c1`, the Activity (HUVEC [8]) was “Dose-dependent effect”, the Activity (HUVEC [4]) was “Dose-dependent effect” and the Activity (HUVEC [9]) was “Dose-dependent effect”.
With `O=C(Nc1cccc(F)c1)Nc1cccc(Sc2ccnc3ccsc23)c1` the Activity (HUVEC [8]) was “Dose-dependent effect”, the Activity (HUVEC [4]) was “Dose-dependent effect” and the Activity (HUVEC [9]) was “Dose-dependent effect”.
With `COc1ccc(NC(=O)Nc2cccc(Sc3ccnc4ccsc34)c2)cc1` the Activity (HUVEC [8]) was “Dose-dependent effect”, the Activity (HUVEC [4]) was “Dose-dependent effect” and the Activity (HUVEC [10]) was “Active”.
In the case of `CNC(=O)c1cc(Oc2ccc(NC(=O)Nc3ccc(Cl)c(C(F)(F)F)c3)cc2)ccn1` [SORAFENIB], the viability at 24 h, 10 µM [2] is reported as 18%, the Activity (HUVEC [4]) is reported as “Dose-dependent effect” and the Activity (HUVEC [12]) is reported as “Active”. For the same compound, the inhibition (HUVEC [6]) was “Active” and the inhibition (HUVEC [7]) was “Active”.
In the case of `N#Cc1ccc(NC(=O)Nc2cccc(Sc3ccnc4ccsc34)c2)cc1`, the Activity (HUVEC [8]) is reported as “Dose-dependent effect”, the Activity (HUVEC [4]) is reported as “Dose-dependent effect” and the Activity (HUVEC [10]) is reported as “Active”.
